Active and inactive are the calls of the source. The rule behind the calls is not given here.
What was measured:
[1] = tested on: HCT-8; experiment: Induction of apoptosis in human HCT8 cells assessed necrosis level at 50 ug/ml incubated for 24 hrs by annexin V-FITC and propidium iodide staining based flow cytometry (reference value: 1.12%); format: functional
[2] = Cytotoxicity against human HCT8 cells assessed as cell viability at 25 ug/ml incubated for 24 hrs by MTS assay; format: functional; conditions: HCT-8, 24 h, read-out: Activity
Procedure, shortened: (§1)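 Cells were held at 37 °C, 5% CO2 in humid air. HEp-2 (5 x 10³/well) and HCT-8 (7 x 10³/well) grew in DMEM + 10% heat-inactivated FBS and got compound (binary dilutions) 24 h after seeding. THP-1 (5 x 10³ cells, RPMI-1640 + 10% FBS) were added directly to the dilutions. Exposure lasted 24 h. MTS (CellTiter 96 AQueous One) read-out was absorbance at 490 nm.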

[3] = tested on: THP-1; experiment: Cytotoxicity against human THP1 cells assessed as cell viability at 50 ug/ml incubated for 24 hrs by MTS assay; format: functional; conditions: THP-1, 24 h, read-out: Activity; procedure, shortened: as §1
[4] = tested on: HEp-2; experiment: Induction of cell cycle arrest in human Hep2 cells assessed accumulation at G0/G1 phase at 50 ug/ml incubated for 24 hrs by propidium iodide staining based flow cytometry (reference value: 74.51%); format: functional
[5] = tested on: HEp-2; experiment: Increase in cyclin B gene expression in human Hep2 cells at 10 ug/ml incubated for 24 hrs by real-time PCR method; format: functional, cell-based
Procedure, shortened: (§2)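 HEp-2 cells were treated 24 h at 10 or 50 µg/mL. Total RNA was extracted with Trizol, and 2 µg was reverse-transcribed. 50 ng cDNA went into TaqMan real-time PCR with beta-actin as endogenous control. Relative expression was calculated by the ∆∆CT method. Each experiment was run three times.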

[6] = tested on: HCT-8; experiment: Induction of apoptosis in human HCT8 cells assessed viable cells level at 50 ug/ml incubated for 24 hrs by annexin V-FITC and propidium iodide staining based flow cytometry (reference value: 93.3%); format: functional
[7] = tested on: HEp-2; experiment: Induction of cell cycle arrest in human Hep2 cells assessed accumulation at G2/M phase incubated for 24 hrs by propidium iodide staining based flow cytometry; format: functional
[8] = tested on: HEp-2; experiment: Induction of cell cycle arrest in human Hep2 cells assessed accumulation at G2/M phase at 10 ug/ml incubated for 24 hrs by propidium iodide staining based flow cytometry (reference value: 7.82%); format: functional
[9] = Reduction in PRKAA1 gene expression in human Hep2 cells at 10 ug/ml incubated for 24 hrs by real-time PCR method; format: functional, cell-based; conditions: HEp-2; procedure, shortened: as §2
[10] = tested on: HEp-2; experiment: Induction of cell cycle arrest in human Hep2 cells assessed accumulation at G2/M phase at 50 ug/ml incubated for 24 hrs by propidium iodide staining based flow cytometry (reference value: 7.82%); format: functional
[11] = tested on: HEp-2; experiment: Induction of cell cycle arrest in human Hep2 cells assessed accumulation at G0/G1 phase at 10 ug/ml incubated for 24 hrs by propidium iodide staining based flow cytometry (reference value: 74.51%); format: functional
[12] = tested on: HCT-8; experiment: Induction of apoptosis in human HCT8 cells assessed late apoptosis level at 50 ug/ml incubated for 24 hrs by annexin V-FITC and propidium iodide staining based flow cytometry (reference value: 4.8%); format: functional
[13] = tested on: HEp-2; experiment: Induction of cell cycle arrest in human Hep2 cells assessed accumulation at S phase at 10 ug/ml incubated for 24 hrs by propidium iodide staining based flow cytometry (reference value: 21.06%); format: functional
[14] = Cytotoxicity against human Hep2 cells assessed as cell viability at 50 ug/ml incubated for 24 hrs by MTS assay; format: functional; conditions: HEp-2, 24 h, read-out: Activity; procedure, shortened: as §1
[15] = tested on: HCT-8; experiment: Induction of apoptosis in human HCT8 cells assessed early apoptosis level at 50 ug/ml incubated for 24 hrs by annexin V-FITC and propidium iodide staining based flow cytometry (reference value: 0.75%); format: functional
[16] = Reduction in PRKAA2 gene expression in human Hep2 cells at 50 ug/ml incubated for 24 hrs by real-time PCR method; format: functional, cell-based; conditions: HEp-2; procedure, shortened: as §2
[17] = Cytotoxicity against human HCT8 cells assessed as cell viability at 50 ug/ml incubated for 24 hrs by MTS assay; format: functional; conditions: HCT-8, 24 h, read-out: Activity; procedure, shortened: as §1
[18] = Cytotoxicity against human Hep2 cells assessed as cell viability at 25 ug/ml incubated for 24 hrs by MTS assay; format: functional; conditions: HEp-2, 24 h, read-out: Activity; procedure, shortened: as §1
[19] = Cytotoxicity against human HCT8 cells assessed as cell viability at 12.5 ug/ml incubated for 24 hrs by MTS assay; format: functional; conditions: HCT-8, 24 h, read-out: Activity; procedure, shortened: as §1
[20] = tested on: HEp-2; experiment: Induction of cell cycle arrest in human Hep2 cells assessed accumulation at S phase at 50 ug/ml incubated for 24 hrs by propidium iodide staining based flow cytometry (reference value: 21.06%); format: functional
[21] = tested on: THP-1; experiment: Cytotoxicity against human THP1 cells assessed as cell viability at 25 ug/ml incubated for 24 hrs by MTS assay; format: functional; conditions: THP-1, 24 h, read-out: Activity; procedure, shortened: as §1
[22] = Cytotoxicity against human Hep2 cells assessed as cell viability at 12.5 ug/ml incubated for 24 hrs by MTS assay; format: functional; conditions: HEp-2, 24 h, read-out: Activity; procedure, shortened: as §1
[23] = Reduction in PRKAA2 gene expression in human Hep2 cells at 10 ug/ml incubated for 24 hrs by real-time PCR method; format: functional, cell-based; conditions: HEp-2; procedure, shortened: as §2
[24] = Reduction in PRKAA1 gene expression in human Hep2 cells at 50 ug/ml incubated for 24 hrs by real-time PCR method; format: functional, cell-based; conditions: HEp-2; procedure, shortened: as §2
[25] = tested on: THP-1; experiment: Cytotoxicity against human THP1 cells assessed as cell viability at 12.5 ug/ml incubated for 24 hrs by MTS assay; format: functional; conditions: THP-1, 24 h, read-out: Activity; procedure, shortened: as §1
[26] = tested on: HEp-2; experiment: Increase in cyclin B gene expression in human Hep2 cells at 50 ug/ml incubated for 24 hrs by real-time PCR method; format: functional, cell-based; procedure, shortened: as §2
[27] = tested on: HEp-2; experiment: Reduction in survivin protein levels in human Hep2 cells at 50 ug/ml incubated for 24 hrs by protein array method; format: functional, cell-based
[28] = tested on: HEp-2; experiment: Reduction in livin protein levels in human Hep2 cells at 50 ug/ml incubated for 24 hrs by protein array method; format: functional, cell-based
[29] = tested on: HEp-2; experiment: Increase in FADD protein expression in human Hep2 cells at 50 ug/ml incubated for 24 hrs by protein array method; format: functional, cell-based
[30] = tested on: HEp-2; experiment: Increase in caspase-8 levels in human Hep2 cells at 50 ug/ml incubated for 24 hrs by protein array method; format: functional, cell-based
[31] = tested on: HEp-2; experiment: Increase in PRKAA1 gene expression in human Hep2 cells at 50 ug/ml incubated for 24 hrs by real-time PCR method; format: functional, cell-based; procedure, shortened: as §2
[32] = tested on: HEp-2; experiment: Increase in Fas/TNFRSF6 protein expression in human Hep2 cells at 50 ug/ml incubated for 24 hrs by protein array method; format: functional, cell-based
[33] = tested on: HEp-2; experiment: Reduction in c-IAP1 levels in human Hep2 cells at 50 ug/ml incubated for 24 hrs by protein array method; format: functional, cell-based
[34] = tested on: HEp-2; experiment: Reduction in pro-caspase-3 levels in human Hep2 cells at 50 ug/ml incubated for 24 hrs by protein array method; format: functional, cell-based
[35] = tested on: HEp-2; experiment: Increase in PRKAA2 gene expression in human Hep2 cells at 50 ug/ml incubated for 24 hrs by real-time PCR method; format: functional, cell-based; procedure, shortened: as §2
[36] = tested on: HEp-2; experiment: Reduction in XIAP levels in human Hep2 cells at 50 ug/ml incubated for 24 hrs by protein array method; format: functional, cell-based
[37] = tested on: HEp-2; experiment: Reduction in HSP27 protein levels in human Hep2 cells at 50 ug/ml incubated for 24 hrs by protein array method; format: functional, cell-based
[38] = tested on: HEp-2; experiment: Induction of apoptosis in human Hep2 cells assessed as increase in p53 S15/S46/S392 phosphorylation level at 50 ug/ml incubated for 24 hrs by protein array method; format: functional, cell-based
[39] = tested on: HEp-2; experiment: Reduction in c-IAP2 levels in human Hep2 cells at 50 ug/ml incubated for 24 hrs by protein array method; format: functional, cell-based
[40] = tested on: HEp-2; experiment: Increase in TRAIL-R2 protein expression in human Hep2 cells at 50 ug/ml incubated for 24 hrs by protein array method; format: functional, cell-based
[41] = tested on: HEp-2; experiment: Increase in cleaved-caspase-3 levels in human Hep2 cells at 50 ug/ml incubated for 24 hrs by protein array method; format: functional, cell-based
[42] = tested on: HEp-2; experiment: Increase in TRAIL-R1 protein expression in human Hep2 cells at 50 ug/ml incubated for 24 hrs by protein array method; format: functional, cell-based
[43] = tested on: HEp-2; experiment: Reduction in HSP70 protein levels in human Hep2 cells at 50 ug/ml incubated for 24 hrs by protein array method; format: functional, cell-based

## Cn1cc(C(=O)NC(=S)Nc2ccccc2Br)cn1
[1]
  Activity: 1.87%
[2]
  viability at 25 µg/mL: 100%
[3]
  viability at 50 µg/mL: 31.9%
[4]
  Activity: 70.17%
[5]
  Activity: Active
[6]
  Activity: 91.5%
[7]
  Activity: Dose-dependent effect
[8]
  Activity: 10.28%
[9]
  Activity: inactive
[10]
  Activity: 15.93%
[11]
  Activity: 74.41%
[12]
  Activity: 5.41%
[13]
  Activity: 19.09%
[14]
  viability at 50 µg/mL: 80%
[15]
  Activity: 1.23%
[16]
  Activity: inactive
[17]
  viability at 50 µg/mL: 91.5%
[18]
  viability at 25 µg/mL: 100%
[19]
  viability at 12.5 µg/mL: 100%
[20]
  Activity: 21.87%
[21]
  viability at 25 µg/mL: 59.4%
[22]
  viability at 12.5 µg/mL: 100%
[23]
  Activity: inactive
[24]
  Activity: inactive
[25]
  viability at 12.5 µg/mL: 98%
[26]
  Activity: Active

## Cn1cc(C(=O)NC(=S)Nc2cccc(Br)c2)cn1
[1]
  Activity: 7.58%
[2]
  viability at 25 µg/mL: 89.8%
[27]
  Activity: Active
[3]
  viability at 50 µg/mL: 32%
[4]
  Activity: 15.4%
[5]
  Activity: Active
[6]
  Activity: 78.2%
[28]
  Activity: Active
[7]
  Activity: Dose-dependent effect
[29]
  Activity: Active
[8]
  Activity: 18.43%
[30]
  Activity: Active
[31]
  Activity: Active
[32]
  Activity: Active
[9]
  Activity: Active
[10]
  Activity: 52.33%
[11]
  Activity: 66.12%
[12]
  Activity: 7.11%
[33]
  Activity: Active
[34]
  Activity: Active
[13]
  Activity: 20.85%
[35]
  Activity: Active
[36]
  Activity: Active
[14]
  viability at 50 µg/mL: 70%
[15]
  Activity: 7.07%
[37]
  Activity: Active
[17]
  viability at 50 µg/mL: 78.2%
[18]
  viability at 25 µg/mL: 82%
[38]
  Activity: Active
[19]
  viability at 12.5 µg/mL: 94%
[39]
  Activity: Active
[20]
  Activity: 34.7%
[21]
  viability at 25 µg/mL: 55.8%
[40]
  Activity: Active
[22]
  viability at 12.5 µg/mL: 100%
[23]
  Activity: Active
[41]
  Activity: Active
[25]
  viability at 12.5 µg/mL: 77%
[26]
  Activity: Active
[42]
  Activity: Active
[43]
  Activity: Active

— ChEMBL document CHEMBL3603756, “Synthesis and apoptotic activity of new pyrazole derivatives in cancer cell lines” (2015)
